Measurements published in ChEMBL document CHEMBL1123413, “Synthesis and biological evaluation of 1-(1,2-benzisothiazol-3-yl)- and (1,2-benzisoxazol-3-yl)piperazine derivatives as potential antipsychotic agents” (J Med Chem, 1986).
pIC50: −log10 of the molar value.

Experiments:
Rattus norvegicus [1] = organism: Rattus norvegicus; assay: Inhibition of conditioned avoidance response (CAR); type: functional
Procedure, shortened: (§1)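 Rats trained to avoid an electric shock, test compound given orally, and block of the conditioned avoidance response scored. ED50 (mg/kg, po) with fiducial limits by the method of Berkson.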

[2] = biological target: T1, Adrenergic receptor alpha-1 (Rattus norvegicus, UniProt P15823+P23944+P43140)
T1 sequence (P15823 whole entry): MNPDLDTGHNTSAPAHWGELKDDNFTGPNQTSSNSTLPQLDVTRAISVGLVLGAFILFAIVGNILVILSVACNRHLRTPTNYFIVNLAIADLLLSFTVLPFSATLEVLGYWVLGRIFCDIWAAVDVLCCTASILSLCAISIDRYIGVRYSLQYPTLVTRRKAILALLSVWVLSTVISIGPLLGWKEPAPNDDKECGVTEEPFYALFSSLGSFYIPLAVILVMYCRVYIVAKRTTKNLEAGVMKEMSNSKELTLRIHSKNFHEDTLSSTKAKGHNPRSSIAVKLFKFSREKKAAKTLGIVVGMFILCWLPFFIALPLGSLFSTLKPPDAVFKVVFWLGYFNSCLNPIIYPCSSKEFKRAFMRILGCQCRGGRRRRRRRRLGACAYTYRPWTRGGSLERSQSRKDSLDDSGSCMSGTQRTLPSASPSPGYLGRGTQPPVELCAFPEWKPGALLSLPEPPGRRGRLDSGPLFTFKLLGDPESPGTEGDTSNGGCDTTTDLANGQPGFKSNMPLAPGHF
T1 sequence (P23944 whole entry): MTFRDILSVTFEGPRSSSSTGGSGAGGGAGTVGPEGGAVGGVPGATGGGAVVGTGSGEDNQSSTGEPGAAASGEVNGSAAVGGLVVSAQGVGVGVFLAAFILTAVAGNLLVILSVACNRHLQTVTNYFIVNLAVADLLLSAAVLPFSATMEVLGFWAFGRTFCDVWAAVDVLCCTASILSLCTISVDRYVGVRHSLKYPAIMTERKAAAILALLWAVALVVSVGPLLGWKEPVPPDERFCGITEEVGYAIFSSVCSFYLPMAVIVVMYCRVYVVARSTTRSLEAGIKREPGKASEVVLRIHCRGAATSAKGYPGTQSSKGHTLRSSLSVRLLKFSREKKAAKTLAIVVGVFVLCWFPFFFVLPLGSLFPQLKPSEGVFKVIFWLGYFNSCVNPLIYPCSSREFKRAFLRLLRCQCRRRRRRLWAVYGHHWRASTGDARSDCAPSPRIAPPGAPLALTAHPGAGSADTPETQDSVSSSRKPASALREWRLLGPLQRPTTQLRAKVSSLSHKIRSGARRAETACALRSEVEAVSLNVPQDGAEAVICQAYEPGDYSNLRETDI
T1 sequence (P43140 whole entry): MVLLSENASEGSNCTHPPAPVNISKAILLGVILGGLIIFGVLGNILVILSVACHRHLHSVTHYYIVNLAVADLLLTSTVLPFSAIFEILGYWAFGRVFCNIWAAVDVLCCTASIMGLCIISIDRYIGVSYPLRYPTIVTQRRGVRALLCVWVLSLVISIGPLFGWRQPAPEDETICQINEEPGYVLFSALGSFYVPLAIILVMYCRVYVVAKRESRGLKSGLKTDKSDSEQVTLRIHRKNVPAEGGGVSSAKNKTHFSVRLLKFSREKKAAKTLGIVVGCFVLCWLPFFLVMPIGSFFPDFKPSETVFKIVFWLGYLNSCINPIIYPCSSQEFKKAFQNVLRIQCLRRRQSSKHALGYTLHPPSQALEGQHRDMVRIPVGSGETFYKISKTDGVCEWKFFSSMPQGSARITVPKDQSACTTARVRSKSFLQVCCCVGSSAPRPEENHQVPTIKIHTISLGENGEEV

D(2) dopamine receptor = D(2) dopamine receptor (Rattus norvegicus, UniProt P61169); assay: In vitro affinity for rat striatal Dopamine receptor D2 labeled with [3H]spiperone
Rattus norvegicus [3] = organism: Rattus norvegicus; assay: Compound was tested for the inhibition of apomorphine-induced stereotype; type: functional
Procedure, shortened: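 In rats, oral test compound was scored for block of apomorphine-induced stereotypy as an in vivo dopamine-system measure. ED50 (mg/kg, po) and fiducial limits by Berkson's method.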

Rattus norvegicus [4] = organism: Rattus norvegicus; assay: Compound was tested for its ability to induce catalepsy in rats.; type: functional
Procedure, shortened: (§2)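 Catalepsy was induced in rats with orally dosed compound as a predictor of extrapyramidal liability. ED50 (mg/kg, po) with fiducial limits by Berkson's method.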

[5] = Binding affinity against histamine receptor was measured using radioligand ([3H]-pyrilamine) binding assay
Mus musculus [6] = assay: Compound was tested for inhibition of norepinephrine lethality in mouse when administered perorally; type: functional; conditions: po
Procedure, shortened: (§3)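 Groups of 10 nonfasted male mice dosed orally with test compound (initial 100 mg/kg) or vehicle (distilled H2O or 0.5% methocel). Active compounds retested at lower doses, 10 mice/dose, for dose response. ED50 by Berkson's method.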

Mus musculus [7] = assay: Compound was tested for inhibition of spontaneous motor activity in mouse when administered perorally; type: functional; conditions: po
[8] = Lethal dose after peroral administration in mouse; type: toxicity, organism-based; conditions: in vivo, po
Rattus norvegicus [9] = assay: (§4) Compound was tested for inhibition of ethanol potentiation in rat when administered perorally; type: functional; conditions: po
Procedure, shortened: (§5)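 Nonfasted male rats given test drug orally, vehicle distilled H2O or 0.5% methocel. Hexobarbital sodium (40 mg/kg) or EtOH (10 mL of 20% solution/kg) given ip at 15, 30, 60 or 120 min postdrug, controls 15 min after vehicle. Loss of righting reflex lasting 1 min scored over about 10–15 min. Dose response at time of peak effect, 10 rats/dose. ED50 and fiducial limits by Berkson's method.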

Mus musculus [10] = assay: Compound was tested for inhibition of physostigmine lethality in mouse when administered perorally; type: functional; conditions: po
Procedure, shortened: as §3, with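 “methocel). At 30 min, physostigmine given ip at 1.25 mg/kg, and lethality followed for up to 1 h.” for “methocel).”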

Rattus norvegicus [11] = assay: Compound was tested for inhibition of spontaneous motor activity in rat when administered perorally; type: functional; conditions: po
Rattus norvegicus [12] = assay: Compound was tested for inhibition of hexobarbatial potentiation in rat when administered perorally; type: functional; conditions: po; procedure, shortened: as §5
[13] = biological target: GABA-A receptor; anion channel; assay: Inhibition of [3H]muscimol binding to Gamma-aminobutyric acid (GABA-A) receptor; type: protein-complex assay, Rattus norvegicus
Rattus norvegicus [14] = organism: Rattus norvegicus; assay: Compound was tested for inhibition of conditioned avoidance response (CAR ); type: functional; procedure, shortened: as §1
Rattus norvegicus [15] = assay: as §4; type: functional; conditions: po; remark: listed apart in the source
Procedure, shortened: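 Nonfasted male rats received test drug or vehicle (distilled H2O or 0.5% methocel). EtOH (10 mL of 20% solution/kg, ip) followed at 15, 30, 60 or 120 min post-drug; the vehicle group got it at 15 min. Rats were watched about 10–15 min for loss of righting reflex lasting 1 min. Dose response at peak time used 10/dose; ED50 by Berkson.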

Rattus norvegicus [16] = organism: Rattus norvegicus; assay: Compound was tested for its ability to induce catalepsy in rats; type: functional; procedure, shortened: as §2

Sequence of D(2) dopamine receptor (P61169 whole entry): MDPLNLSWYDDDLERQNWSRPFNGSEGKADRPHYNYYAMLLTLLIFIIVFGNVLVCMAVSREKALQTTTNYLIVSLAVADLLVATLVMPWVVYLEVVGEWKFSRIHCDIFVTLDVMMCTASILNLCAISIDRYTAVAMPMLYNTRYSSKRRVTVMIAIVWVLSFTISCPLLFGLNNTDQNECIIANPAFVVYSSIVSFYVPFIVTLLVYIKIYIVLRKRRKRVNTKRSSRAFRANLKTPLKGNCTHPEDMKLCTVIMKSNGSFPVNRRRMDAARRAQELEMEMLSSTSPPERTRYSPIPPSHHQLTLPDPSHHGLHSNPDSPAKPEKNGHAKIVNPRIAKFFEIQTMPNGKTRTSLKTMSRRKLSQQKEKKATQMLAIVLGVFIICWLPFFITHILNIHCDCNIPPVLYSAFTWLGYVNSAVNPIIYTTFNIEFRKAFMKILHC

Row | Compound | IC50 [2] | pIC50 (D(2) dopamine receptor) | ED50 (Rattus norvegicus [1]) | ED50 (Rattus norvegicus [3]) | ED50 (Rattus norvegicus [4]) | also measured
1 | Cl.c1ccc2c(N3CCNCC3)noc2c1 | 165 nM | < 6.00 | > 100 mg/kg |  |  | 
2 | CN1CCN(C2=Nc3cc(Cl)ccc3Nc3ccccc32)CC1 [CLOZAPINE] |  |  |  |  | > 200 mg/kg | pIC50 [5]: 7.74; ED50 (Mus musculus [6]): 3.5 mg/kg; ED50 (Mus musculus [7]): 1.9 mg/kg; LD50 [8]: 219 mg/kg; ED50 (Rattus norvegicus [9]): 3.23 mg/kg; ED50 (Mus musculus [10]): 5.4 mg/kg; ED50 (Rattus norvegicus [11]): 17.5 mg/kg; ED50 (Rattus norvegicus [12]): 1.69 mg/kg; pIC50 [13]: < 6.00
3 | O=C(CCCN1CCC(O)(c2ccc(Cl)cc2)CC1)c1ccc(F)cc1 [HALOPERIDOL] |  |  | 2.8 mg/kg | 0.5 mg/kg | 0.58 mg/kg | ED50 (Mus musculus [6]): 26 mg/kg; ED50 (Mus musculus [7]): 0.45 mg/kg; LD50 [8]: 500 mg/kg; ED50 (Mus musculus [10]): > 80 mg/kg; ED50 (Rattus norvegicus [11]): 0.73 mg/kg; ED50 (Rattus norvegicus [15]): 0.28 mg/kg
4 | O=C1SC2(CCCC2)C(=O)N1CCCCN1CCCN(c2noc3ccccc23)CC1 |  | < 6.00 | > 100 mg/kg |  |  | 
5 | CN1CCN(CCCN2c3ccccc3Sc3ccc(C(F)(F)F)cc32)CC1 [TRIFLUOPERAZINE] | 350 nM |  | 6.9 mg/kg | 6.5 mg/kg | 3 mg/kg | 
6 | O=C1CSC(=O)N1CCCCN1CCN(c2noc3ccccc23)CC1 | 1 nM | 6.62 | 8.3 mg/kg |  | 11.7 mg/kg | 

More lines, main results first:

Row | IC50 [2] | pIC50 (D(2) dopamine receptor) | Compound | ED50 (Rattus norvegicus [1]) | ED50 (Rattus norvegicus [3]) | ED50 (Rattus norvegicus [4]) | also measured
7 |  | 6.69 | CC1CN(c2nsc3ccccc23)CCN1CCCCN1C(=O)CC2(CCCC2)CC1=O (stereo unspecified) | > 100 mg/kg |  |  | 
8 | 7 nM | 7.60 | O=C1CC2(CCCC2)CC(=O)N1CCCCN1CCN(c2noc3ccccc23)CC1 | 10.6 mg/kg | 20.2 mg/kg | 68.2 mg/kg | 
9 | 0.9 nM | 7.28 | Cl.O=C1CSC(=O)N1CCCCN1CCN(c2nsc3ccccc23)CC1 |  |  |  | ED50 (Rattus norvegicus [14]): 27.8 mg/kg
10 | 2 nM | 7.52 | OC(CCCN1CCN(c2noc3ccccc23)CC1)c1ccc(F)cc1 (stereo unspecified) | 1 mg/kg | 2.3 mg/kg | 2.2 mg/kg | 
11 |  | 7.31 | CCC1(CC)CC(=O)N(CCCCN2CCN(c3nsc4ccccc34)CC2)C(=O)C1.Cl |  |  |  | ED50 (Rattus norvegicus [14]): 35.2 mg/kg
12 | 8 nM | 8.00 | O=C(CCCN1CCN(c2nsc3ccccc23)CC1)c1ccc(F)cc1 | 7.4 mg/kg |  |  | ED50 (Rattus norvegicus [16]): 16.4 mg/kg
13 |  | 7.11 | O=C1SC2(CCCC2)C(=O)N1CCCCN1CCN(c2noc3ccccc23)CC1 | 8.1 mg/kg |  | 21.5 mg/kg | 
14 | 4 nM | 7.64 | CC1(C)CC(=O)N(CCCCN2CCN(c3nsc4ccccc34)CC2)C(=O)C1 |  | 4.8 mg/kg | 15.2 mg/kg | ED50 (Rattus norvegicus [14]): 4.1 mg/kg
